The subject of series [1] is A549. The series can be described thus: Cytotoxicity against human A549 cells assessed as reduction in cell viability by MTS assay. In kind it is functional, cell-based. The procedure, abridged:
(§1)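 MTS viability assay. Cells were seeded at 5 × 10^3 per well for 24 h, then exposed to serial dilutions (5, 10, 15, 20, and 50 μM) in medium with 10% FBS and grown for the indicated duration. Controls got DMSO. MTS was added for 1 h at 37 °C and absorbance read at 490 nm. Results are % of control, with IC50 calculated.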

The nature of series [2]: Cytotoxicity against human MGC cells assessed as reduction in cell viability by MTS assay. In kind it is functional, cell-based. Put shortly:
as §1
For orientation: Formazan colour is commonly taken as a measure of viable cells.

Series [3] relates to HaCaT. The series can be described thus: Toxicity in human HaCaT cells assessed as reduction in glucose uptake per 10^5 cells at 20 uM incubated for 12 hrs. In kind it is cell-based. Put shortly:
(§2)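 Cells were seeded and after 24 h switched to fresh medium with 10% FBS, with or without 20 μM compound. After 12 h, supernatant glucose and lactate were measured on an automatic biochemistry analyzer. Cell numbers were counted in parallel by MTS. Rates (nmol/h/10^5 cells) were computed as the difference from blank medium divided by 12 h and by cell number. LY294002 served as positive control.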

The subject of series [4] is MCF7. The experiment in a line: Reduction in hexokinase-2 protein expression in human MCF7 cells by SDS-PAGE and Western blotting method. In kind it is functional, cell-based. Conditions: TDE = time-dependent effect. The procedure, abridged:
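MCF-7 cells were treated for 1, 3, 6, 12, 24 and 48 h and lysed in cold buffer. 50 μg protein was run on 10% SDS-PAGE and transferred to nitrocellulose. Membranes were probed with anti-HK2 primary antibody at 4 °C overnight, then HRP secondary for 1 h at room temperature, with ECL detection. α-Tubulin was the internal control.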
On the technique in general: Immunoblotting shows a protein as a band on a membrane.

Series [5] in a line: Cytotoxicity against human Hep3B2 cells assessed as reduction in cell viability by MTS assay. In kind it is functional, cell-based, Hep 3B2. Conditions: Hep3B. The procedure, abridged:
as §1

Series [6] deals with HaCaT. The experiment in a line: Toxicity in human HaCaT cells assessed as reduction in lactate secretion per 10^5 cells at 20 uM incubated for 12 hrs. In kind it is cell-based. Put shortly:
as §2

The nature of series [7]: Cytotoxicity against human EC109 cells assessed as reduction in cell viability by MTS assay. The conditions noted are these: ECa-109. In kind it is functional, cell-based. The procedure, abridged: as §1
Series [8] deals with HaCaT. The series can be described thus: Cytotoxicity against human HaCaT cells assessed as reduction in cell viability by MTS assay. In kind it is cell-based. Put shortly:
as §1

In series [9] the test system is MCF7. The experiment in a line: Reduction in ATP generation in human MCF7 cells at 20 uM incubated for 12 and 24 hrs. In kind it is functional, cell-based. Put shortly:
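MCF-7 cells were exposed to 20 μM for 2, 4, 6, 8, 12 and 24 h. ATP was measured with a commercial kit, quantified against an ATP standard curve and expressed as % of the control group.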

The test system of series [10] is MCF7. The experiment in a line: Reduction in glucose uptake in human MCF7 cells assessed per 10^5 cells at 20 uM incubated for 12 hrs (reference value: 5.6 nM/hr/10^5 cells). In kind it is functional. Put shortly:
as §2

The nature of series [11]: Cytotoxicity against mouse NIH/3T3 cells assessed as reduction in cell viability by MTS assay. In kind it is cell-based. The conditions noted are these: NIH3T3. The procedure, abridged: as §1
The nature of series [12]: Cytotoxicity against human PANC1 cells assessed as reduction in cell viability by MTS assay. In kind it is functional, cell-based. Conditions: PANC-1. Put shortly:
as §1

Series [13] relates to MCF7. The series can be described thus: Reduction in lactate secretion in human MCF7 cells assessed per 10^5 cells at 20 uM incubated for 12 hrs. In kind it is functional. The procedure, abridged: as §2
Series [14] relates to A-375. The experiment in a line: Cytotoxicity against human A375 cells assessed as reduction in cell viability by MTS assay. In kind it is functional, cell-based. The procedure, abridged:
as §1

Series [15] deals with MCF7. The experiment in a line: Cytotoxicity against human MCF7 cells assessed as reduction in cell viability by MTS assay. In kind it is functional, cell-based.
The nature of series [16]: Cytotoxicity against human CNE1-LMP1 cells assessed as reduction in cell viability by MTS assay. In kind it is functional, cell-based. Put shortly:
as §1

Series [17] has as its system CNE1-LMP1. The experiment in a line: Cytotoxicity against human CNE1-LMP1 cells assessed as reduction in cell viability at 50 uM by MTS assay. In kind it is functional, cell-based. Put shortly: as §1
Series [18] has as its system A549. The series can be described thus: Cytotoxicity against human A549 cells assessed as reduction in cell viability at 50 uM by MTS assay. In kind it is functional, cell-based. The procedure, abridged:
as §1

Series [19] can be described thus: Cytotoxicity against mouse NIH/3T3 cells assessed as reduction in cell viability at 50 uM by MTS assay. In kind it is cell-based. The conditions noted are these: nih3t3, 50 µM. The procedure, abridged:
as §1

Series [20] relates to Hep 3B2. The experiment in a line: Cytotoxicity against human Hep3B2 cells assessed as reduction in cell viability at 50 uM by MTS assay. In kind it is functional, cell-based. Put shortly: as §1
The test system of series [21] is HaCaT. The series can be described thus: Cytotoxicity against human HaCaT cells assessed as reduction in cell viability at 50 uM by MTS assay. In kind it is cell-based. Put shortly: as §1
The subject of series [22] is MCF7. The series can be described thus: Cytotoxicity against human MCF7 cells assessed as reduction in cell viability at 50 uM by MTS assay. In kind it is functional, cell-based. The procedure, abridged: as §1
The subject of series [23] is PANC-1. The series can be described thus: Cytotoxicity against human PANC1 cells assessed as reduction in cell viability at 50 uM by MTS assay. In kind it is functional, cell-based. The procedure, abridged: as §1
The test system of series [24] is MGC. The experiment in a line: Cytotoxicity against human MGC cells assessed as reduction in cell viability at 50 uM by MTS assay. In kind it is functional, cell-based. Put shortly: as §1
In series [25] the test system is A-375. The series can be described thus: Cytotoxicity against human A375 cells assessed as reduction in cell viability at 50 uM by MTS assay. In kind it is functional, cell-based. Put shortly: as §1
For series [26], the system named is ECa-109. The series can be described thus: Cytotoxicity against human EC109 cells assessed as reduction in cell viability at 50 uM by MTS assay. In kind it is functional, cell-based. The procedure, abridged: as §1

The structures appear in SMILES notation. pIC50: −log10 of the molar value. Calls of active or inactive are those of the source. No cut-off for these calls is given here.

Take `C=C1CCC(c2coc(/C=C(\C)C(N)=O)c2)CC1`: the pIC50 – broadly, the IC50 on a negative log10 scale, so that one unit is a factor of ten – in series [1] was below 4.30; in [2] it was 4.83; in series [5] it was below 4.30; in series [7], below 4.30; in series [8] it was below 4.30; in [11] it was below 4.30. Also, the pIC50 in [12] was below 4.30; in [14] it was below 4.30; in series [15], 5.08; in series [16], below 4.30. Moreover, the Activity result was “Non-toxic” in [3], “Non-toxic” in series [6], 4.2 nM/h in series [10] and 0.5 nM/h in series [13]. For the same compound, in series [4], the inhibition entry is “tde”. In series [9], the inhibition entry is “Active”.

With `C=C1CCC(C2=C/C(=C\C(C)C(N)=O)OC2=O)CC1` (racemic), the result in series [17], in [18], in series [20], in series [22], in series [23] and in [24] was inactive. Besides, the result in [25] and in series [26] was inactive. The Activity result in series [19] and in series [21] was “Non-toxic” throughout.

`C/C(=C\c1cc([C@H]2CC[C@@](O)(CO)CC2)co1)C(N)=O`: the outcome in [17], in [18], in [20], in series [22], in series [23] and in [24] was inactive. The outcome in series [25] and in [26] was inactive. For the same compound, the Activity entry in [19] and in series [21] was “Non-toxic” in each case.

For the compound `CC(=O)O[C@H]1C(=O)[C@@]2(C)[C@H]([C@H](OC(=O)c3ccccc3)[C@]3(O)C[C@H](OC(=O)[C@H](O)[C@@H](NC(=O)c4ccccc4)c4ccccc4)C(C)=C1C3(C)C)[C@]1(OC(C)=O)CO[C@@H]1C[C@@H]2O` [PACLITAXEL], the pIC50 in [2] was 8.19; in [5], 10.80; in [7] it was 6.85; in series [11], 5.38; in series [12], 8.96; in [16], 8.38.

In the case of `CC(=O)OC[C@]1(O)CC[C@H](C2=C/C(=C/C(C)C(N)=O)OC2=O)CC1` (mixture of isomers), the outcome in series [17], in [18], in series [20], in series [22], in series [23] and in series [24] was inactive. For the same compound, the result in [25] and in series [26] was inactive. In addition, the Activity entry in series [19] and in series [21] was “Non-toxic” in each case.

On to `C=C1CCC(C2=C/C(=C/C(C)C(N)=O)OC2=O)CC1` (racemic), for which the outcome in series [17], in series [18], in series [20], in [22], in series [23] and in series [24] was inactive. Also, the result in [25] and in series [26] was inactive. Besides, the Activity result in series [19] and in [21] was “Non-toxic” in each case.

Consider `CC(/C=C1/C=C([C@H]2CC[C@@](O)(CO)CC2)C(=O)O1)C(N)=O` (mixture of isomers), for which the result in series [17], in series [18], in series [20], in series [22], in [23] and in series [24] was inactive. In addition, the outcome in series [25] and in [26] was inactive. Besides, the Activity result in series [19] and in series [21] was “Non-toxic” throughout.

The values are drawn from ChEMBL document CHEMBL3580581, “Bisabolane Sesquiterpenoids from the Plant Endophytic Fungus Paraconiothyrium brasiliense” (J Nat Prod, 2015).
